For one test, the system named is PACSIN3 SH3 domain. In words: NMR 1H,15N-HSQC chemical shift titration with PACSIN3 SH3 domain. It counts as binding, chicken. The settings on record: for affinity for PACSIN3 SH3 domain relative to wildtype (in words): mutations in the TRPV4-PRR, interaction not fully abolished, Fig. S6, Table S1. The essentials:
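Chicken PACSIN3 SH3 domain (N-terminal His6) was 15N-labelled in E. coli minimal medium and purified by NiNTA then Superdex75 SEC. It was held at 250 μM in 10 mM Tris pH7, 100 mM NaCl and titrated from concentrated stocks with peptide (wildtype, AAWAA, P128A or P128A/P129L) and/or lipid, with the second ligand added sequentially. HSQC shifts were fitted for KD.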

Test [1] has as its target chicken PACSIN3 SH3 domain (chicken). In words: NMR titration.
The target in test [2] is chicken PACSIN1 SH3 domain (chicken). Description: NMR titration.

Consider `CCCCCCCC(=O)OC[C@H](COP(=O)(O)O[C@@H]1[C@H](O)[C@H](O)[C@@H](OP(=O)(O)O)[C@H](OP(=O)(O)O)[C@H]1O)OC(=O)CCCCCCC` [PIP2, diC8-PI(4,5)P2, reference compound], for which the “interaction with PACSIN3 SH3 domain (in words)” value in the test with PACSIN3 SH3 domain (PIP2 added to isolated 15N-PACSIN3 SH3, no chemical shift changes in 1H,15N-HSQC) is given as “does not interact”.

As for “P128A/P129L: TRPV4 N-terminal peptide with double mutation P128A/P129L in the PRR (ENKRWRRRVVEKPVAGTKGPAPNALPILKV; left off: His6-SUMO, N-terminal, cleaved)”, the “affinity for PACSIN3 SH3 domain relative to wildtype (in words)” value with PACSIN3 SH3 domain was “weakened”.

With “P128A: TRPV4 N-terminal peptide with single P128A mutation in the PRR (ENKRWRRRVVEKPVAGTKGPAPNAPPILKV; left off: His6-SUMO, N-terminal, cleaved)”, the “affinity for PACSIN3 SH3 domain relative to wildtype (in words)” value in the test with PACSIN3 SH3 domain was “weakened”.

By Kd is commonly meant the free concentration of one partner at which half of the binding sites on the other are occupied at equilibrium, for simple one-to-one binding. “chicken TRPV4 PIP2 binding domain plus proline rich region peptide (PBD-PRR, residues 105-134) (from UniProt A0A1D5PXA5 105-134)”: the Kd in test [1] is 74.2 µM.

Turning to “chicken TRPV4 proline rich region peptide (PRR, residues 121-134), native sequence (from UniProt A0A1D5PXA5 121-134)”, the results for the Kd in test [1] and in test [2] were 68.6 µM and 51.6 µM, respectively.
